Measurements taken from ChEMBL document CHEMBL4406880, “Design, synthesis, and bioactivity of dihydropyrimidine derivatives as kinesin spindle protein inhibitors” (Bioorg Med Chem, 2019).

Key:
Assay type in all cases: functional
MOLT-4 = test: Growth inhibition of human MOLT4 cells assessed as growth percentage at 10 uM incubated for 48 hrs by sulforhodamine B assay relative to control; settings: MOLT-4, 48 h, read-out: Activity
Summary of the method: (§1)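 NCI-60 one-dose screen. Cells in RPMI 1640 with 5% FBS and 2 mM L-glutamine, seeded at 5,000–40,000 cells/well according to doubling time, and preincubated overnight at 37 °C, 5% CO2. A time-zero plate was TCA-fixed at drug addition. Compound from DMSO stock, final 10 µM, 48 h; DMSO vehicle controls. Fixation with TCA, 10% final (16% for suspension cells). SRB stain, Tris solubilization, A515. Result given as % growth versus untreated cells.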

SNB-75 = test: Growth inhibition of human SNB75 cells assessed as growth percentage at 10 uM incubated for 48 hrs by sulforhodamine B assay relative to control; settings: SNB-75, 48 h, read-out: Activity
Summary of the method: (§2)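 NCI-60 single-dose screen. Cells were grown in RPMI 1640 with 5% FBS and 2 mM L-glutamine and plated at 5,000–40,000 cells/well. After an overnight preincubation at 37 °C in 5% CO2, compound was added at a final 10 µM from a DMSO stock, with DMSO/PBS controls. After 48 h, cells were TCA-fixed and stained with 0.4% SRB, and absorbance was read at 515 nm. Growth is given as a percentage of untreated control.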

LOX IMVI = test: Growth inhibition of human LOXIMVI cells assessed as growth percentage at 10 uM incubated for 48 hrs by sulforhodamine B assay relative to control; settings: read-out: Activity; summary of the method: as §1
SR = test: Growth inhibition of human SR cells assessed as growth percentage at 10 uM incubated for 48 hrs by sulforhodamine B assay relative to control; settings: read-out: Activity; summary of the method: as §2
SK-OV-3 = test: Growth inhibition of human SKOV3 cells assessed as growth percentage at 10 uM incubated for 48 hrs by sulforhodamine B assay relative to control; settings: SK-OV-3, 48 h, read-out: Activity; summary of the method: as §2
KM12 = test: Growth inhibition of human KM12 cells assessed as growth percentage at 10 uM incubated for 48 hrs by sulforhodamine B assay relative to control; settings: KM12, 48 h, read-out: Activity; summary of the method: as §1
EKVX = test: Growth inhibition of human EKVX cells assessed as growth percentage at 10 uM incubated for 48 hrs by sulforhodamine B assay relative to control; settings: read-out: Activity
Summary of the method: (§3)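 NCI-60 one-dose screen: cells in RPMI 1640 with 5% FBS and 2 mM L-glutamine, plated at 5,000–40,000 cells/well and preincubated 24 h at 37 °C, 5% CO2. Compound is added from a DMSO stock to a final 10 µM and incubated 48 h. Cells are TCA-fixed and stained with sulforhodamine B, read at 515 nm. Output is % growth versus untreated control, with a time-zero plate.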

MCF7 = test: Growth inhibition of human MCF7 cells assessed as growth percentage at 10 uM incubated for 48 hrs by sulforhodamine B assay relative to control; settings: MCF7, 48 h, read-out: Activity; summary of the method: as §1
UACC-257 = test: Growth inhibition of human UACC257 cells assessed as growth percentage at 10 uM incubated for 48 hrs by sulforhodamine B assay relative to control; settings: UACC-257, 48 h, read-out: Activity; summary of the method: as §2
DU-145 = test: Growth inhibition of human DU145 cells assessed as growth percentage at 10 uM incubated for 48 hrs by sulforhodamine B assay relative to control; settings: DU-145, 48 h, read-out: Activity; summary of the method: as §3
MDA-MB-231 = test: Growth inhibition of human MDA-MB-231 cells assessed as growth percentage at 10 uM incubated for 48 hrs by sulforhodamine B assay relative to control; settings: MDA-MB-231, 48 h, read-out: Activity; summary of the method: as §1
IGROV-1 = test: Growth inhibition of human IGROV1 cells assessed as growth percentage at 10 uM incubated for 48 hrs by sulforhodamine B assay relative to control; settings: IGROV-1, 48 h, read-out: Activity; summary of the method: as §1
HOP-92 = test: Growth inhibition of human HOP92 cells assessed as growth percentage at 10 uM incubated for 48 hrs by sulforhodamine B assay relative to control; settings: HOP-92, 48 h, read-out: Activity; summary of the method: as §1
CAKI-1 = test: Growth inhibition of human Caki1 cells assessed as growth percentage at 10 uM incubated for 48 hrs by sulforhodamine B assay relative to control; settings: CAKI-1, 48 h, read-out: Activity; summary of the method: as §3
PC-3 = test: Growth inhibition of human PC3 cells assessed as growth percentage at 10 uM incubated for 48 hrs by sulforhodamine B assay relative to control; settings: PC-3, 48 h, read-out: Activity; summary of the method: as §2
U-251 = test: Growth inhibition of human U251 cells assessed as growth percentage at 10 uM incubated for 48 hrs by sulforhodamine B assay relative to control; settings: U-251, 48 h, read-out: Activity; summary of the method: as §2
SNB-19 = test: Growth inhibition of human SNB19 cells assessed as growth percentage at 10 uM incubated for 48 hrs by sulforhodamine B assay relative to control; settings: SNB-19, 48 h, read-out: Activity; summary of the method: as §2
Hs-578T = test: Growth inhibition of human Hs 578T cells assessed as growth percentage at 10 uM incubated for 48 hrs by sulforhodamine B assay relative to control; settings: read-out: Activity; summary of the method: as §1
T47D = test: Growth inhibition of human T47D cells assessed as growth percentage at 10 uM incubated for 48 hrs by sulforhodamine B assay relative to control; settings: read-out: Activity; summary of the method: as §2
RPMI-8226 = test: Growth inhibition of human RPMI8226 cells assessed as growth percentage at 10 uM incubated for 48 hrs by sulforhodamine B assay relative to control; settings: RPMI-8226, 48 h, read-out: Activity; summary of the method: as §2
NCI/ADR-RES = test: Growth inhibition of human NCI/ADR-RES cells assessed as growth percentage at 10 uM incubated for 48 hrs by sulforhodamine B assay relative to control; settings: read-out: Activity; summary of the method: as §1
A549 = test: Growth inhibition of human A549/ATCC cells assessed as growth percentage at 10 uM incubated for 48 hrs by sulforhodamine B assay relative to control; settings: A549, 48 h, read-out: Activity; summary of the method: as §3
SK-MEL-28 = test: Growth inhibition of human SK-MEL-28 cells assessed as growth percentage at 10 uM incubated for 48 hrs by sulforhodamine B assay relative to control; settings: SK-MEL-28, 48 h, read-out: Activity; summary of the method: as §2
COLO 205 = test: Growth inhibition of human COLO205 cells assessed as growth percentage at 10 uM incubated for 48 hrs by sulforhodamine B assay relative to control; settings: COLO 205, 48 h, read-out: Activity; summary of the method: as §3
M14 = test: Growth inhibition of human M14 cells assessed as growth percentage at 10 uM incubated for 48 hrs by sulforhodamine B assay relative to control; settings: M14, 48 h, read-out: Activity; summary of the method: as §1
OVCAR-5 = test: Growth inhibition of human OVCAR5 cells assessed as growth percentage at 10 uM incubated for 48 hrs by sulforhodamine B assay relative to control; settings: OVCAR-5, 48 h, read-out: Activity; summary of the method: as §2
MDA-MB-435 = test: Growth inhibition of human MDA-MB-435 cells assessed as growth percentage at 10 uM incubated for 48 hrs by sulforhodamine B assay relative to control; settings: MDA-MB-435, 48 h, read-out: Activity; summary of the method: as §1

Structure (SMILES)	growth at 10 µM (MOLT-4)	growth at 10 µM (SNB-75)	growth at 10 µM (LOX IMVI)	growth at 10 µM (SR)	growth at 10 µM (SK-OV-3)	growth at 10 µM (KM12)	growth at 10 µM (EKVX)	growth at 10 µM (MCF7)	growth at 10 µM (UACC-257)	growth at 10 µM (DU-145)	growth at 10 µM (MDA-MB-231)	growth at 10 µM (IGROV-1)	growth at 10 µM (HOP-92)	growth at 10 µM (CAKI-1)	growth at 10 µM (PC-3)	growth at 10 µM (U-251)	growth at 10 µM (SNB-19)	growth at 10 µM (Hs-578T)	growth at 10 µM (T47D)	growth at 10 µM (RPMI-8226)	also measured
CC(=O)C1=C(C)NC(=O)NC1c1ccc2c(c1)OCO2 (racemic)	103%	94.1%	96.4%	108%	103%	110%	101%	96.9%	107%	118%	102%	103%	102%	91.4%	99%	100%	95.4%	111%	91.8%	103%	growth at 10 µM (NCI/ADR-RES): 106%; growth at 10 µM (A549): 103%; growth at 10 µM (SK-MEL-28): 115%; growth at 10 µM (COLO 205): 104%; growth at 10 µM (M14): 104%; growth at 10 µM (OVCAR-5): 102%; growth at 10 µM (MDA-MB-435): 105%
CC1=C(C(=O)c2ccccc2)C(c2ccc3c(c2)OCO3)NC(=S)N1 (racemic)	36.6%	-1.4%	36.2%	6.28%	51.6%	20%	73.5%	22%	57.2%	78.7%	79.1%	46.1%	92.3%	35.6%	61.5%	37.5%	63.8%	23.4%	67.9%	44%	growth at 10 µM (NCI/ADR-RES): 43.3%; growth at 10 µM (A549): 40.3%; growth at 10 µM (SK-MEL-28): 70.9%; growth at 10 µM (COLO 205): 47.6%; growth at 10 µM (M14): 34.6%; growth at 10 µM (OVCAR-5): 72.5%; growth at 10 µM (MDA-MB-435): -49.5%
CC(=O)C1=C(C)NC(=S)NC1c1ccc2c(c1)OCO2 (racemic)	98.8%	90.1%	98.7%	104%	102%	109%	106%	103%	102%	111%	104%	104%	92.5%	91.9%	98.1%	98.2%	98.9%	101%	96.2%	105%	growth at 10 µM (NCI/ADR-RES): 112%; growth at 10 µM (A549): 105%; growth at 10 µM (SK-MEL-28): 116%; growth at 10 µM (COLO 205): 109%; growth at 10 µM (M14): 107%; growth at 10 µM (OVCAR-5): 101%; growth at 10 µM (MDA-MB-435): 103%
CC1=C(C(=O)c2ccccc2)C(c2ccc3c(c2)OCO3)NC(=O)N1 (racemic)	103%	91.4%	97.3%	101%	109%	99.9%	95.1%	97.5%	98%	105%	102%	90.6%	92.4%	91.1%	103%	96.5%	101%	102%	91.2%	100%	growth at 10 µM (NCI/ADR-RES): 103%; growth at 10 µM (A549): 101%; growth at 10 µM (SK-MEL-28): 117%; growth at 10 µM (COLO 205): 114%; growth at 10 µM (M14): 99.8%; growth at 10 µM (OVCAR-5): 106%; growth at 10 µM (MDA-MB-435): 90.1%
CC1=C(C(=O)OCc2ccccc2)C(c2ccc3c(c2)OCO3)NC(=O)N1 (racemic)	104%	96%	97.9%	104%	105%	105%	95.8%	101%	103%	107%	104%	97.2%	92.3%	89.5%	84.5%	99.5%	96.1%	98.1%	89.2%	89.1%	growth at 10 µM (NCI/ADR-RES): 97.7%; growth at 10 µM (A549): 106%; growth at 10 µM (SK-MEL-28): 110%; growth at 10 µM (COLO 205): 116%; growth at 10 µM (M14): 97.4%; growth at 10 µM (OVCAR-5): 106%; growth at 10 µM (MDA-MB-435): 103%
CC(=O)N1C(=S)NC(C)=C(C(=O)OC(C)C)C1c1ccc2c(c1)OCO2 (racemic)	95.2%	97.2%	98.8%	89.6%	104%	99.7%	99.7%	97.2%	104%	104%	88.9%	106%	78.1%	97.2%	87.2%	92.6%	98.1%	98%	70.4%	73.9%	growth at 10 µM (NCI/ADR-RES): 103%; growth at 10 µM (A549): 99.4%; growth at 10 µM (SK-MEL-28): 111%; growth at 10 µM (COLO 205): 99.5%; growth at 10 µM (M14): 96.8%; growth at 10 µM (OVCAR-5): 107%; growth at 10 µM (MDA-MB-435): 102%
